Molecules are shown by their SMILES. Active and inactive are the calls of the source.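 How the source made its calls, unless noted: active means inhibition at or above 50% at 10 µM; inactive means inhibition below 50%.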

The record followed here is PubChem BioAssay.

Test [1] can be described thus: inhibitors of TNFa-induced NFkB p65 translocation, primary screen, imaging, HUVEC, MLSMR starter and 10KST1 sets (AID 438;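 active means inhibition above 20% together with a positive visual image hit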;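 further: compound added about 3h40 before a 20 min TNFalpha stimulation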;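 on inhibition: signal is the nuclear over cytoplasmic p65 intensity ratio per well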). To be noted: HUVEC TNFa-induced p65 nuclear translocation; cell count: measured here: nuclei count (cytotoxicity indicator), at 2.08 µM; inhibition: at 2 µM, stronger effect = higher value, 0% TNFa-plus-vehicle, 100% no-TNFa wells.
Test [2] can be described thus: inhibitors of mutant huntingtin aggregation, primary screen, imaging, exon1htt(103Q)mCFP cells, high-content imaging (AID 483;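 active means visual image review flags a hit and inhibition of aggregation exceeds 20%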;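 further: compound exposure lasted 3 days before fixation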;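 on nuclei count: percent of the per-plate median nuclei count of sample wells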). To be noted: exon1htt(103Q)mCFP cell line, aggregate imaging, at 2 µM; inhibition of aggregation: stronger effect = higher value; nuclei count: measured here: cell count, toxicity.
Test [3] can be described thus: inhibitors of E-selectin induction by TNFa, primary screen, imaging, HUVEC, immunofluorescence, MLSMR starter and 10KST1 sets (AID 487;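 active means visually confirmed hit in the image check and inhibition above 20%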;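 on inhibition: signal is fraction of cell area covered by stained E-selectin grains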;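 on nuclei count: 100% = median nuclei count of all wells on the same plate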). To be noted: HUVEC TNFalpha-induced E-selectin immunofluorescence imaging, at 2 µM; inhibition: stronger effect = higher value; nuclei count: measured here: cell number, toxicity.
Test [4] deals with Voltage-gated potassium channel subunit beta-2 (Rattus norvegicus) (UniProt P62483). Put plainly: KvBeta enzyme negative modulators, primary screen, biochemical, NADPH fluorescence (AID 622;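 active means fluorescence slope higher than the sample average by over 3 SD, cut at about -0.22 in these data, passing the limit was not always enough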;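 further: slope of raw intensity against log time taken from 70 to 1610 s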). The following applies: recombinant KvBeta, 4-cyanobenzaldehyde reduction, at 10 µM, stronger effect = higher value.
Sequence of Voltage-gated potassium channel subunit beta-2 (Rattus norvegicus) (P62483 whole entry, looked up): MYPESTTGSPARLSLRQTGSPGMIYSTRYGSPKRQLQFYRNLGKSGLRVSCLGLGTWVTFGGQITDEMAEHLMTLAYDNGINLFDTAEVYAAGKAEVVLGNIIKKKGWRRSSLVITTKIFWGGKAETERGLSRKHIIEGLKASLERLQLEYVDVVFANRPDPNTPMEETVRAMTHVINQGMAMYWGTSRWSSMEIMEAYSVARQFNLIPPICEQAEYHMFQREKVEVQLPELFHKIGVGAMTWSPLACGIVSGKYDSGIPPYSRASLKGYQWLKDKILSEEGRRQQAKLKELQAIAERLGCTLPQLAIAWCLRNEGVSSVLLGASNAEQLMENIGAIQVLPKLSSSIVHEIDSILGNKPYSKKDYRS
The target is the same in test [5]. The test is described as follows: KvBeta positive modulators, primary screen, biochemical, NADPH fluorescence (AID 623;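 active means NADPH fluorescence slope more negative than the mean of all samples by about 3 SD, 99.7% confidence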;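 further: fluorescence intensity change per second fitted from 20 to 320 s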). To be noted: Recombinant KvBeta, NADPH fluorescence decrease slope, 10 min; at 10 µM; stronger effect = lower value.
Test [6] addresses Muscarinic acetylcholine receptor M4 (Homo sapiens) (UniProt P08173). Put plainly: compounds altering M4/GIRK thallium flux, either direction, primary screen, M4 allosteric agonist project, cell-based, HEK293 M4/GIRK, BTC-AM (AID 625;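 active means fluorescence slope after compound addition differing from the mean of all tested samples at 99.7% confidence, mostly higher but some lower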;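 further: thallium influx through GIRK channels coupled to M4 in HEK293 cells with BTC-AM dye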). To be noted: at 10 µM, actives lie on both sides. Put shortly:
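Material – HEK293 cells with M4 receptor and GIRK channels · Buffer or medium – pH 7.3 thallium assay buffer · Doses – one dose, 10 µM final · Timing – cells overnight at 37 °C, BTC-AM loading 1 h, reads 2 min total · Measured by – kinetic fluorescence with BTC-AM dye · Controls – carbachol and DMSO controls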

Test [7] is described as follows: inhibitors of Sendai virus-induced IRF3 signaling, primary screen, TLR/RLR signaling modifier project, cell-based, Sendai virus stimulus, luciferase, 10K MLSCN set (AID 602276).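 Further: firefly luciferase from ISG56 promoter only with Renilla not read in this screen; 0% = Sendai virus plus DMSO and 100% = medium plus DMSO without virus.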 The following applies: HEK293 RL24 IRF3 luciferase reporter, at 10 µM, stronger effect = higher value. For orientation: A reporter such as luciferase makes a cellular process visible.
Test [8] can be described thus: inhibitors of poly I:C-induced TLR3 signaling, primary screen, cell-based, poly I:C stimulus, luciferase, 10K MLSCN set (AID 602277;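 active means inhibition of the reporter signal at or above 50%; inactive means inhibition below 50%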). The following applies: HEK293-TLR3 RL24 IRF3 luciferase reporter, at 10 µM, stronger effect = higher value.

Sequence of Muscarinic acetylcholine receptor M4 (Homo sapiens) (P08173 whole entry, looked up): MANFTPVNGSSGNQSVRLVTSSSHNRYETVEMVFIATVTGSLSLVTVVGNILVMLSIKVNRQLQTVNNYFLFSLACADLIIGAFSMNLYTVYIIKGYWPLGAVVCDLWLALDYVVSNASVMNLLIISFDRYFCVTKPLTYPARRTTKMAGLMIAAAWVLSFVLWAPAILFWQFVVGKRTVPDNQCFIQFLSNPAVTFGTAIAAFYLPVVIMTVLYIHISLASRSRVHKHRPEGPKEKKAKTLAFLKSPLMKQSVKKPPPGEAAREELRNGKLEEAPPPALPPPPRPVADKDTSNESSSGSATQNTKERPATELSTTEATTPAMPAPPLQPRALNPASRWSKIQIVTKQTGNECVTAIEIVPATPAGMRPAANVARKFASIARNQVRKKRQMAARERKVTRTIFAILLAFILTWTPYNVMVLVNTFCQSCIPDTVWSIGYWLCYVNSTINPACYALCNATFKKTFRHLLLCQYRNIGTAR

The term inhibition denotes the relative decrease from the control value, in per cent. As to `CC(C)(C)C(=O)Cn1c(=N)n(Cc2ccccc2)c2ccccc21`, in test [1], the cell count amounted to 394. Further, the inhibition in test [1] was 6.1% (inactive); in test [3], 20.9% (inactive); in test [7] it was 20% (inactive); in test [8], 17.2% (inactive). For the same compound, the inhibition of aggregation in test [2] was 8.9% (inactive). Moreover, the nuclei count turned out to be 99.1% in test [2] and 96% in test [3]. Moreover, the fluorescence slope was -0.409 (inactive) in test [4] and 0.00407 (inactive) in test [6]. Moreover, the NADPH fluorescence slope in test [5] was 4.3e-05 (inactive).

On to `COc1ccc(NS(=O)(=O)c2c(C)[nH]c(=O)[nH]c2=O)c(OC)c1`, for which the cell count in test [1] was 409. Also, the inhibition in test [1] was 3.8% (inactive); in test [3] it was -40.5% (inactive); in test [7], 7.23% (inactive); in test [8] it was 13.8% (inactive). The inhibition of aggregation in test [2] is 7.4% (inactive). Also, the nuclei count was 103% in test [2] and 113% in test [3]. The fluorescence slope is -0.565 (inactive) in test [4] and 0.00529 (inactive) in test [6]. For the same compound, the NADPH fluorescence slope in test [5] is -2.6e-05 (inactive).

On to `N#Cc1c(-c2ccccc2)nc(SCc2nc(N)nc(N3CCCCC3)n2)[nH]c1=O`, for which the cell count in test [1] was 401. For the same compound, the inhibition in test [1] is -14% (inactive); in test [3], -20.8% (inactive); in test [7], 14.8% (inactive); in test [8] it was -10.4% (inactive). Moreover, the inhibition of aggregation in test [2] was 13% (inactive). Besides, the nuclei count in test [2] came to 85.3%; in test [3] it was 97.8%. The fluorescence slope in test [4] was -0.442 (inactive); in test [6], 0.00582 (inactive). Moreover, the NADPH fluorescence slope in test [5] is 0.000117 (inactive).

For `COc1ccc(-n2c(COc3ccccc3)nnc2SCc2ccc(C#N)cc2)cc1`, the cell count in test [1] turned out to be 687. For the same compound, the inhibition in test [1] is -7.7% (inactive); in test [3] it was -58.1% (inactive); in test [7], 3.44% (inactive); in test [8] it was 19.5% (inactive). Moreover, the inhibition of aggregation in test [2] is -21% (inactive). Also, the nuclei count in test [2] was found to be 56.4%; in test [3], 95.8%. Moreover, the fluorescence slope is -0.543 (inactive) in test [4] and 0.00479 (inactive) in test [6]. The NADPH fluorescence slope in test [5] is -5.8e-05 (inactive).

Regarding `COc1ccc(C2CC(=O)c3c(C)nc(N4CCN(c5ccccc5)CC4)nc3C2)cc1` (centres undefined), in test [1], the cell count worked out at 598. The inhibition was 5.6% (inactive) in test [1], 29.4% (inactive) in test [3], 8.81% (inactive) in test [7] and -8.5% (inactive) in test [8]. For the same compound, the inhibition of aggregation in test [2] was -5.3% (inactive). In addition, the results for the nuclei count in test [2] and in test [3] were 109% and 108%, respectively. Further, the fluorescence slope in test [4] is -0.574 (inactive); in test [6] it was 0.00457 (inactive). For the same compound, in test [5], the NADPH fluorescence slope was -4.7e-05 (inactive).

Consider `COc1ccccc1-n1cnc(N)c1C(C)=O`, for which the cell count in test [1] came to 675. In addition, the inhibition was -9.1% (inactive) in test [1], -12.3% (inactive) in test [3], 6.44% (inactive) in test [7] and 5.79% (inactive) in test [8]. The inhibition of aggregation in test [2] was -12.9% (inactive). For the same compound, the nuclei count is 105% in test [2] and 110% in test [3]. In addition, the values for the fluorescence slope in test [4] and in test [6] were -0.586 (inactive) and 0.00353 (inactive), respectively. In test [5], the NADPH fluorescence slope was -5.1e-05 (inactive).

In the case of `CCOc1ccc2nc(SCC#N)c(C#N)cc2c1`, the cell count in test [1] was 430. For the same compound, the inhibition in test [1] was 3.1% (inactive); in test [3] it was 9.9% (inactive); in test [7], -56.3% (inactive); in test [8], -93.9% (inactive). Further, the inhibition of aggregation in test [2] was -3.9% (inactive). Further, the nuclei count in test [2] turned out to be 14.5%; in test [3], 114%. Also, the fluorescence slope is -0.561 (inactive) in test [4] and 0.00501 (inactive) in test [6]. Further, in test [5], the NADPH fluorescence slope was -1.4e-05 (inactive).

On to `Cc1noc(C)c1S(=O)(=O)N1CCC(C(=O)N2CCN(Cc3ccc4c(c3)OCO4)CC2)CC1`, for which the cell count in test [1] came out at 721. Also, the inhibition in test [1] was -6.9% (inactive); in test [3], -40.5% (inactive); in test [7], 13.4% (inactive); in test [8], 17.8% (inactive). For the same compound, the inhibition of aggregation in test [2] was 8.9% (inactive). Moreover, the figures for the nuclei count in test [2] and in test [3] were 107% and 103%, respectively. In addition, the figures for the fluorescence slope in test [4] and in test [6] were -0.498 (inactive) and 0.00556 (inactive), respectively. Further, the NADPH fluorescence slope in test [5] is 1.3e-06 (inactive).

Take `COc1cccc(C(c2nnnn2Cc2ccccc2)N2CCN(C(=O)c3ccco3)CC2)c1OC` (centres undefined): the cell count in test [1] came out at 414. Besides, the inhibition in test [1] was 4.3% (inactive); in test [3], -195% (inactive); in test [7], 8.65% (inactive); in test [8], 11.2% (inactive). Further, the inhibition of aggregation in test [2] was 5% (inactive). The nuclei count in test [2] was determined as 69.9%; in test [3], 161%. Further, the results for the fluorescence slope in test [4] and in test [6] were -0.473 (inactive) and 0.00486 (inactive), respectively. Further, in test [5], the NADPH fluorescence slope was -2e-05 (inactive).

Consider `C=CCn1c(=O)[nH]c2cc(C(=O)N3CCN(c4ccc(C(C)=O)cc4)CC3)ccc2c1=O`, for which the cell count in test [1] is 359. For the same compound, the inhibition in test [1] was -1.8% (inactive); in test [3], -161% (inactive); in test [7] it was -1.65% (inactive); in test [8], -9.26% (inactive). In addition, the inhibition of aggregation in test [2] was 20.3% (inactive). The nuclei count in test [2] came out at 101%; in test [3], 106%. The figures for the fluorescence slope in test [4] and in test [6] were -0.464 (inactive) and 0.00531 (inactive), respectively. In test [5], the NADPH fluorescence slope was 1.5e-05 (inactive).

As to `Cc1ccc(-n2nc(-c3cccs3)cc2C(=O)NCC2CCCO2)c(C)c1` (centres undefined), in test [1], the cell count turned out to be 490. Further, the inhibition was -1.7% (inactive) in test [1], -9.6% (inactive) in test [3], 7.58% (inactive) in test [7] and 20.7% (inactive) in test [8]. Moreover, in test [2], the inhibition of aggregation was -12.1% (inactive). Further, the nuclei count in test [2] was 15.1%; in test [3] it was 110%. Moreover, the fluorescence slope in test [4] was -0.405 (inactive); in test [6], 0.00713 (inactive). For the same compound, in test [5], the NADPH fluorescence slope was -8.6e-05 (inactive).

For `Nc1c(C(=O)NCCc2ccccc2)nnn1Cc1ccccc1`, the cell count in test [1] amounted to 564. Further, the inhibition in test [1] is 4.8% (inactive); in test [3], -6.5% (inactive); in test [7] it was -11.8% (inactive); in test [8], -13.7% (inactive). For the same compound, in test [2], the inhibition of aggregation was 24.6% (inactive). Also, the nuclei count is 69.8% in test [2] and 98.3% in test [3]. Also, the fluorescence slope in test [4] was -0.571 (inactive); in test [6], 0.00544 (inactive). Also, the NADPH fluorescence slope in test [5] is -4.3e-05 (inactive).

For the compound `CN(C)S(=O)(=O)c1ccc2c(c1)C(CC(=O)O)OC2=O` (centres undefined), the cell count in test [1] came to 616. The inhibition in test [1] is 2.3% (inactive); in test [3], 27.5% (inactive); in test [7] it was 17.3% (inactive); in test [8] it was 26.3% (inactive). Also, in test [2], the inhibition of aggregation is 13.2% (inactive). Also, the results for the nuclei count in test [2] and in test [3] were 109% and 105%, respectively. Further, the figures for the fluorescence slope in test [4] and in test [6] were -0.511 (inactive) and 0.00625 (inactive), respectively. Further, the NADPH fluorescence slope in test [5] is 0.000172 (inactive).

Regarding `CCC(=O)Nc1ccc(NC(=O)CSc2nnnn2C(C)C)cc1`, in test [1], the cell count worked out at 667. The inhibition in test [1] was -8.1% (inactive); in test [3] it was -74.4% (inactive); in test [7] it was 14.9% (inactive); in test [8] it was 16.2% (inactive). Moreover, the inhibition of aggregation in test [2] is -6% (inactive). Further, the values for the nuclei count in test [2] and in test [3] were 74.9% and 129%, respectively. The fluorescence slope in test [4] is -0.461 (inactive); in test [6] it was 0.00465 (inactive). The NADPH fluorescence slope in test [5] is -4.3e-05 (inactive).
